# Laboratory results from ChEMBL document CHEMBL4433237, “6,6'-Dihydroxythiobinupharidine as a poison of human type II topoisomerases” (Bioorg Med Chem Lett, 2019).
# Calls of active or inactive are those of the source. No cut-off for these calls is given here.
# Legend:
# Homo sapiens [1] = organism: Homo sapiens; test: (§1) Covalent poison activity at recombinant human topoisomerase-2alpha N- and C-terminal domain deletion mutant assessed as increase in pBR322 DNA cleavage at 50 uM using supercoiled pBR322 DNA as substrate incubated for 6 mins and measured after 30 mins by ethidium bromide staining based agarose gel electrophoresis method relative to control
# Summary of the method: (§2)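 Enzyme is a human topoisomerase IIα catalytic core (residues 431–1193) lacking the N- and C-terminal domains. Negatively supercoiled plasmid is the substrate. Double-stranded breaks are read as linear plasmid on ethidium bromide-stained agarose gels and compared with a linear standard. Values are means ± SD of three independent experiments.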
# Homo sapiens [2] = organism: Homo sapiens; test: as §1, with “100” for “50”; summary of the method: as §2
# [3] = biological target: DNA topoisomerase 2-alpha (Homo sapiens) (UniProt P11388); test: (§3) Poison activity at recombinant human topoisomerase-2alpha expressed in Saccharomyces cerevisiae assessed as increase in double-stranded DNA cleavage at 500 uM using supercoiled pBR322 DNA as substrate preincubated for 120 sec followed by substrate addition incubated for 6 mins and measured after 30 mins by ethidium bromide staining based agarose gel electrophoresis method relative to control
# Summary of the method: (§4)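 500 μM compound preincubated with topoisomerase IIα for varying times before DNA addition. Double-stranded breaks measured and expressed relative to the zero-time level set to 1.0. Three independent experiments.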
# [4] = biological target: DNA topoisomerase 2-beta (Homo sapiens) (UniProt Q02880); test: (§5) Inhibition of recombinant human topoisomerase-2beta expressed in Saccharomyces cerevisiae assessed as increase in double-stranded DNA cleavage at 0 to 1000 uM using supercoiled pBR322 DNA as substrate incubated for 6 mins measured after 30 mins by ethidium bromide staining based agarose gel electrophoresis method relative to control
# Summary of the method: (§6)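 Human topoisomerase IIα or IIβ with negatively supercoiled plasmid. Cleavage trapped with SDS. Supercoiled, nicked and linear forms resolved on ethidium bromide-stained agarose gels. Cleavage normalized to linear standards set to 100%. Three independent experiments.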
# [5] = biological target: DNA topoisomerase 2-alpha (Homo sapiens) (UniProt P11388); test: (§7) Covalent poison activity at recombinant human topoisomerase-2alpha expressed in Saccharomyces cerevisiae assessed as decrease in pBR322 DNA cleavage up to 1000 uM using supercoiled pBR322 DNA as substrate incubated for 6 mins and measured after 30 mins in presence of glutathione by ethidium bromide staining based agarose gel electrophoresis method relative to control
# [6] = biological target: DNA topoisomerase 2-alpha (Homo sapiens) (UniProt P11388); test: Poison activity at recombinant human topoisomerase-2alpha expressed in Saccharomyces cerevisiae assessed as stabilization of DNA-enzyme cleavage complex at 500 uM using supercoiled pBR322 DNA as substrate incubated for 10 mins and measured after 0 to 240 mins by ethidium bromide staining based agarose gel electrophoresis method
# [7] = biological target: DNA topoisomerase 2-alpha (Homo sapiens) (UniProt P11388); test: as §5, with “topoisomerase-2alpha” for “topoisomerase-2beta”; summary of the method: as §6
# [8] = biological target: DNA topoisomerase 2-alpha (Homo sapiens) (UniProt P11388); test: Inhibition of recombinant human topoisomerase-2alpha expressed in Saccharomyces cerevisiae assessed as increase in double-stranded DNA cleavage at 500 uM using supercoiled pBR322 DNA as substrate incubated for 6 mins measured after 30 mins in presence of EDTA by ethidium bromide staining based agarose gel electrophoresis method relative to control
# Summary of the method: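 Human topoisomerase IIα, plasmid DNA and 500 μM compound. After reaction, mixtures treated with 25 mM EDTA before SDS to remove active-site Mg2+, versus reactions stopped with SDS before EDTA. Cleavage read on ethidium bromide-stained agarose gel. Two independent experiments.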
# Homo sapiens [9] = organism: Homo sapiens; test: as §1, with “0 to 1000” for “50”
# Summary of the method: (§8)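 Plasmid cleavage with topoisomerase IIα truncations: C-terminal deletion construct keeping the N-terminal portion or catalytic core, residues 431–1193, lacking both N- and C-terminal domains. Compound at 0–1000 μM. Cleavage complexes trapped with SDS. Negatively supercoiled, nicked and linear forms resolved on ethidium bromide-stained agarose gels. Cleavage normalized to linear standards set to 100%.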
# [10] = biological target: DNA topoisomerase 2-alpha (Homo sapiens) (UniProt P11388); test: as §7, with “ascorbic acid” for “glutathione”
# [11] = biological target: DNA topoisomerase 2-alpha (Homo sapiens) (UniProt P11388); test: as §3, with “assessed as enzyme inactivation time by measuring increase in” for “assessed as increase in”; summary of the method: as §4
# Homo sapiens [12] = organism: Homo sapiens; test: as §1, with “human N-terminal” for “human”, “topoisomerase-2alpha” for “topoisomerase-2alpha N- and”, “mutant expressed in Saccharomyces cerevisiae” for “mutant”, “0 to 1000” for “50”; summary of the method: as §8
# [13] = biological target: DNA topoisomerase 2-alpha (Homo sapiens) (UniProt P11388); test: Poison activity at recombinant human topoisomerase-2alpha expressed in Saccharomyces cerevisiae assessed as rate of DNA ligation time at 0 to 500 uM incubated for 6 mins by agarose gel electrophoresis method (reference value: 12.5 sec)
# DNA = test: Induction of DNA cleavage in supercoiled pBR322 DNA at 500 uM incubated for 6 mins measured after 30 mins by ethidium bromide staining based agarose gel electrophoresis method relative to control; type: nucleic-acid assay; conditions: Escherichia coli
# Summary of the method: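 Control with enzyme omitted: 500 μM compound incubated with plasmid DNA alone under DNA cleavage assay conditions. Products resolved on ethidium bromide-stained agarose gel. Two independent experiments.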
# [14] = biological target: DNA topoisomerase 2-alpha (Homo sapiens) (UniProt P11388); test: as §7, with “dithiothreitol” for “glutathione”
# Sequence of DNA topoisomerase 2-alpha (Homo sapiens) (P11388 whole entry): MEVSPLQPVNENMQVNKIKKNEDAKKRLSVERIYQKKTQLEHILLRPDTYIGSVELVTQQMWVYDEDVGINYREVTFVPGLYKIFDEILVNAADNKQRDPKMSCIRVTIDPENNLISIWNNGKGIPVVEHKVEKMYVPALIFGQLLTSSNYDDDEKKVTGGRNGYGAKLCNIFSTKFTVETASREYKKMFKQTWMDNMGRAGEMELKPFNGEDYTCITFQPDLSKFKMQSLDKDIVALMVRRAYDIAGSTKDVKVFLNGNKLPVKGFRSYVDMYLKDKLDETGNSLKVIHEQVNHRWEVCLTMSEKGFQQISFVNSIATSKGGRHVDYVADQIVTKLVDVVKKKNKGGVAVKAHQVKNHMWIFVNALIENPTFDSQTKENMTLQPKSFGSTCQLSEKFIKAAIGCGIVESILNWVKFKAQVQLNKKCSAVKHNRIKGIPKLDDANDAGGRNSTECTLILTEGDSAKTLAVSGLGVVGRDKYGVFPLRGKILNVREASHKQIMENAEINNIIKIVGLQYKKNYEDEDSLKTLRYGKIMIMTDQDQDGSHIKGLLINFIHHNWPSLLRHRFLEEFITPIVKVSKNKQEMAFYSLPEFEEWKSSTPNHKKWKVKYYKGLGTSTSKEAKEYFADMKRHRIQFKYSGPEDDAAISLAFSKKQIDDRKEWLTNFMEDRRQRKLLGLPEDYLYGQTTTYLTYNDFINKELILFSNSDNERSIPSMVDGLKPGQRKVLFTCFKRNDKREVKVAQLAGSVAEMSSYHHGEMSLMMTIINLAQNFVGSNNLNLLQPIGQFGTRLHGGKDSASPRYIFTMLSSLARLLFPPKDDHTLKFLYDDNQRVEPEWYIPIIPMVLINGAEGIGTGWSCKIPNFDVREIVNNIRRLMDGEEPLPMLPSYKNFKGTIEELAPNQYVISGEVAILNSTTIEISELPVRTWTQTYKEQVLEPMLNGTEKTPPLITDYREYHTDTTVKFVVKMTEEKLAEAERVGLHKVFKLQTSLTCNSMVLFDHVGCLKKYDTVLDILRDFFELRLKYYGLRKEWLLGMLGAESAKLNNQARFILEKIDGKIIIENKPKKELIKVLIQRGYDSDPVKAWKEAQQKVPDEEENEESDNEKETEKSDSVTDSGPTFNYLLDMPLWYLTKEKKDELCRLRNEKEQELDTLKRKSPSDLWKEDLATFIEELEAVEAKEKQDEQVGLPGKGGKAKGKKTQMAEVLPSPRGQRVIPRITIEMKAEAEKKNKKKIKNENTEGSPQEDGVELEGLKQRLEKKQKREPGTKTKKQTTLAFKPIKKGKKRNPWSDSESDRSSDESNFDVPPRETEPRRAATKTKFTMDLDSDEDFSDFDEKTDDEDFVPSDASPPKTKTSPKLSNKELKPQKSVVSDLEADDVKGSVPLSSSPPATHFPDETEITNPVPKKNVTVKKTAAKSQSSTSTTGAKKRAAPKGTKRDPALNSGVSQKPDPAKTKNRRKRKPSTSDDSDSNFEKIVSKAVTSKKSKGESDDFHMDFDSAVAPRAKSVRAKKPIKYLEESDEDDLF
# Sequence of DNA topoisomerase 2-beta (Homo sapiens) (Q02880 whole entry): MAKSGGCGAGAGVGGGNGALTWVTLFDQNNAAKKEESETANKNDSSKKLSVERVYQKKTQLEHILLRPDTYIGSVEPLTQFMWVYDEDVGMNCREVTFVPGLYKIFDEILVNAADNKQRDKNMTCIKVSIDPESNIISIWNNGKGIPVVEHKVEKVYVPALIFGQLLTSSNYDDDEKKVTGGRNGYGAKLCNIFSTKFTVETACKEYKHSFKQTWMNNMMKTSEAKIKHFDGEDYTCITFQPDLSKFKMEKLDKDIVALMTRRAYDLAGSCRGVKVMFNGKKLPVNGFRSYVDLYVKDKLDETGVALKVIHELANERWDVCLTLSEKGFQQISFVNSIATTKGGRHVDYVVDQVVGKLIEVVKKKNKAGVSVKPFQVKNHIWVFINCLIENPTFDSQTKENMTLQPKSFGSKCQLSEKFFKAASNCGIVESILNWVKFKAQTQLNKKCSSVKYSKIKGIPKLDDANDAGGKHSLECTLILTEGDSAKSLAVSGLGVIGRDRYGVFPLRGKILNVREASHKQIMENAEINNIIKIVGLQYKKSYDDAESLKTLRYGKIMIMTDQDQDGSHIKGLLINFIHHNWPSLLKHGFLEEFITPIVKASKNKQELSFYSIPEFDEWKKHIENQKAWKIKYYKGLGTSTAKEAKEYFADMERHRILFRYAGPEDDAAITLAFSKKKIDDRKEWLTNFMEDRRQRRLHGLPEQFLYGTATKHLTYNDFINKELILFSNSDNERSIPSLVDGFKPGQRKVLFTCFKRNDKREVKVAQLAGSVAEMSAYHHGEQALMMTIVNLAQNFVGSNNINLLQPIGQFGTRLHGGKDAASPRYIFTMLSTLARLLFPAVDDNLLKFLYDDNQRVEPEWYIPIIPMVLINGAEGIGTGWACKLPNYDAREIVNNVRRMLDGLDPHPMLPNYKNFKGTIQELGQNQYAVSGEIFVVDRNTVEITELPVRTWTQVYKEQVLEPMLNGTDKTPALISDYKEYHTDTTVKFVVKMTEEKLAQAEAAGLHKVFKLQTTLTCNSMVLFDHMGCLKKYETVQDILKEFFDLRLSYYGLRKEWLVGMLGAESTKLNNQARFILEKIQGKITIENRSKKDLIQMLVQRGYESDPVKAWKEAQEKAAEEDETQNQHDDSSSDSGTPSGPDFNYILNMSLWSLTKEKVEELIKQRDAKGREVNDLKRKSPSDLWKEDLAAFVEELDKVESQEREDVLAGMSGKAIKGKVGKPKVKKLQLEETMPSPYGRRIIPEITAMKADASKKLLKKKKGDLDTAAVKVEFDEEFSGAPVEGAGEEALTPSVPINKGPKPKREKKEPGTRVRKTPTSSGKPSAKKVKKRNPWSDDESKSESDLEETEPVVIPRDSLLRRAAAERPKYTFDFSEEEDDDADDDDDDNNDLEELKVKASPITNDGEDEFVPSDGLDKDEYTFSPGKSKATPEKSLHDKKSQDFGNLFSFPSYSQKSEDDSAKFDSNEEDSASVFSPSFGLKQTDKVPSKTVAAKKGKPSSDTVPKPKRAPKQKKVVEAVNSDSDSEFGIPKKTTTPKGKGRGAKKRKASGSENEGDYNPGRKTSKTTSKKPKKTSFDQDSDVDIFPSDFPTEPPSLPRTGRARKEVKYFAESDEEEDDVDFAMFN
SMILES,Activity (Homo sapiens [1]),Activity (Homo sapiens [2]),inhibition [3],fold change (FC) [4],Activity [5],Activity [6],fold change (FC) [7],inhibition [8],Activity (Homo sapiens [9]),Activity [10],T1/2 [11],Activity (Homo sapiens [12]),T1/2 [13],Activity (DNA),Activity [14]
COc1cc([C@@H]2c3cc4c(cc3[C@@H](O[C@@H]3O[C@@H]5CO[C@@H](C)O[C@H]5[C@H](O)[C@H]3O)[C@H]3COC(=O)[C@H]23)OCO4)cc(OC)c1O,Active,Active,–,–,–,–,–,–,–,–,–,–,–,–,–
C[C@@H]1CC[C@@H](c2ccoc2)N2[C@H]1CC[C@@]1(CS[C@@]3(CC[C@H]4[C@H](C)CC[C@@H](c5ccoc5)N4[C@@H]3O)C1)[C@H]2O,–,–,100%,3,inactive,Active,8,inactive,inactive,inactive,30 s,Active,11 s,inactive,inactive
